Laboratory results: paper PMC4576993 (Leukemia, 2011)
Like-named read-outs stand apart in the source and are kept apart here.

Legend:
[1] = test system: phosphorylated H2AX (γH2AX) in peripheral blood blasts; assay: γH2AX in patient peripheral blood blasts by flow cytometry; assay type: in vivo, human
Procedure, shortened: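 Peripheral blood blasts from 10 weekly-schedule patients were sampled on days 1 and 8, predose and 2 h postdose. Ficoll-enriched cells were fixed in 70% ethanol at 4 °C and stained in TBS/4% FBS/0.1% Triton X-100. Primary was anti-phospho-Ser139 H2AX or IgG1 isotype (1:500, 2 h), then Alexa488 anti-mouse (1:200, 1 h) with 5 μg/ml RNase, then 2% formaldehyde. Flow cytometry used […]. %γH2AX-positive was set against isotype overlays.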

[2] = rat tissue distribution studies; no reference given; cited from earlier work
p53 = conditions: cited from earlier work
[3] = assay type: in vivo, human
Procedure, shortened: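 Open-label 3+3-type escalation in cohorts of 3–6, starting at 18 mg/m2 weekly (days 1, 8, 15) or 9 mg/m2 twice weekly (days 1, 4, 8, 11), 28-day cycles, with modified Fibonacci increments. A cohort was expanded to 6 on any DLT. MTD was the level below that with ≥2/6 DLTs. DLT was assessed in cycle 1 through day 29. Toxicity was graded by NCI CTCAE v3.0. One 25% dose reduction was allowed, with supportive care permitted.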

[4] = twice weekly (n = 31), Grade 1 or 2
[5] = twice weekly (n = 31), Grade ≥3
[6] = two patients with CR, weekly schedule

Compound: CN[C@H]1CN(c2ccc3c(=O)c(C(=O)O)cn(-c4nccs4)c3n2)C[C@@H]1OC [vosaroxin, (+)-1,4-dihydro-7-(trans-3-methoxy-4-methylamino-1-pyrrolidinyl)-4-oxo-1-(2-thiazolyl)-1,8-naphthyridine-3-carboxylic acid]
- Increase in γH2AX ([1]; day 1, 2 h postdose, patients with blasts ≥5%): 1.8 fold
- Increase in γH2AX ([1]; day 1, 2 h postdose, patients with bone marrow blasts <5% after treatment): 2.6 fold
- Increase in γH2AX ([1]; day 8, 2 h postdose, patients with blasts ≥5%): 1.7 fold
- Increase in γH2AX ([1]; day 8, 2 h postdose, patients with bone marrow blasts <5% after treatment): 3.8 fold
- Patients with increased γH2AX after the first dose ([1]; weekly schedule, 50 mg/m^2 or higher, 2 h postdose day 1): 7 of 10
- Patients with γH2AX higher than at baseline before treatment on day 8 ([1]; weekly schedule, day 8 predose): 9 of 10
- Concentration in bone marrow relative to blood [2]: ~ 30 fold
- Dependence of activity on p53 (p53): independent of p53
- 30-day all-cause mortality rate ([3]; 73 treated patients): 11%
- Deaths within 30 days after the first dose ([3]; 73 treated patients): Eight
- Abdominal pain, % of patients ([3]; Total (n = 73), All grades): 22%
- Abdominal pain, No. of patients ([3]; Total (n = 73), All grades): 16
- Anorexia, No. of patients ([3]; Total (n = 73), All grades): 30
- Diarrhea, % of patients ([3]; Total (n = 73), All grades): 49%
- Diarrhea, No. of patients ([3]; Total (n = 73), All grades): 36
- Nausea, % of patients ([3]; Total (n = 73), All grades): 63%
- Nausea, No. of patients ([3]; Total (n = 73), All grades): 46
- Peripheral edema, % of patients ([3]; Total (n = 73), All grades): 34%
- Peripheral edema, No. of patients ([3]; Total (n = 73), All grades): 25
- Petechiae, % of patients ([3]; Total (n = 73), All grades): 21%
- Petechiae, No. of patients ([3]; Total (n = 73), All grades): 15
- Pleural effusion, % of patients ([3]; Total (n = 73), All grades): 22%
- Pleural effusion, No. of patients ([3]; Total (n = 73), All grades): 16
- Pyrexia, % of patients ([3]; Total (n = 73), All grades): 29%
- Pyrexia, No. of patients ([3]; Total (n = 73), All grades): 21
- Stomatitis, % of patients ([3]; Total (n = 73), All grades): 29%
- Stomatitis, No. of patients ([3]; Total (n = 73), All grades): 21
- Clinical manifestation of QTc prolongation, such as torsades de pointes ([3]; all treated patients): No clinical manifestation of QTc prolongation
- Stomatitis duration, range ([3]; cycle 1): 5 to 39 days
- Stomatitis median duration ([3]; cycle 1): 15 days
- Stomatitis median onset ([3]; cycle 1): 14 days
- Stomatitis onset, range ([3]; cycle 1): 3 to 20 days
- Patients experiencing stomatitis grade 1–2 ([3]; cycle 1, overall): 12%
- Patients experiencing stomatitis grade ≥3 ([3]; cycle 1, overall): 15%
- Patients experiencing stomatitis of any grade ([3]; cycle 1, overall): 27%
- Treatment-related hepatic or renal dysfunction ([3]; doses up to 90 mg/m^2 weekly and 50 mg/m^2 twice weekly): No grade 3 or greater treatment-related hepatic or renal dysfunction was reported
- Time of death after first dose, range ([3]; eight deaths within 30 days): 11 to 30 days
- Dose-limiting toxicity (DLT) ([3]; patients with advanced leukemia, both schedules): stomatitis
- Abdominal pain, % of patients [3, 4]: 10%
- Abdominal pain, No. of patients [3, 4]: 3
- Anorexia, % of patients [3, 4]: 39%
- Anorexia, No. of patients [3, 4]: 12
- Diarrhea, % of patients [3, 4]: 39%
- Diarrhea, No. of patients [3, 4]: 12
- Dyspnea, No. of patients [3, 4]: 10
- Fatigue, No. of patients [3, 4]: 14
- Febrile neutropenia, % of patients [3, 4]: 0%
- Febrile neutropenia, No. of patients [3, 4]: 0
- Infection (20 individual adverse event terms), No. of patients [3, 4]: 10
- Nausea, % of patients [3, 4]: 68%
- Nausea, No. of patients [3, 4]: 21
- Peripheral edema, % of patients [3, 4]: 29%
- Peripheral edema, No. of patients [3, 4]: 9
- Petechiae, % of patients [3, 4]: 19%
- Petechiae, No. of patients [3, 4]: 6
- Pleural effusion, % of patients [3, 4]: 16%
- Pleural effusion, No. of patients [3, 4]: 5
- Pyrexia, % of patients [3, 4]: 19%
- Pyrexia, No. of patients [3, 4]: 6
- Stomatitis, % of patients [3, 4]: 19%
- Stomatitis, No. of patients [3, 4]: 6
- Abdominal pain, % of patients [3, 5]: 3%
- Abdominal pain, No. of patients [3, 5]: 1
- Anorexia, % of patients [3, 5]: 0%
- Anorexia, No. of patients [3, 5]: 0
- Diarrhea, % of patients [3, 5]: 3%
- Diarrhea, No. of patients [3, 5]: 1
- Dyspnea, % of patients [3, 5]: 3%
- Dyspnea, No. of patients [3, 5]: 1
- Fatigue, % of patients [3, 5]: 0%
- Fatigue, No. of patients [3, 5]: 0
- Febrile neutropenia, No. of patients [3, 5]: 15
- Infection (20 individual adverse event terms), No. of patients [3, 5]: 11
- Nausea, % of patients [3, 5]: 3%
- Nausea, No. of patients [3, 5]: 1
- Peripheral edema, % of patients [3, 5]: 0%
- Peripheral edema, No. of patients [3, 5]: 0
- Petechiae, % of patients [3, 5]: 3%
- Petechiae, No. of patients [3, 5]: 1
- Pleural effusion, % of patients [3, 5]: 3%
- Pleural effusion, No. of patients [3, 5]: 1
- Pyrexia, No. of patients [3, 5]: 4
- Stomatitis, % of patients [3, 5]: 19%
- Stomatitis, No. of patients [3, 5]: 6
- Time to recovery of peripheral absolute neutrophil counts to >1×10^9/l [3, 6]: 50 days
- Time to recovery of platelets to ≥100×10^9/l [3, 6]: 28 days
- Abdominal pain, No. of patients ([3]; weekly (n = 42), Grade 1 or 2): 11
- Diarrhea, % of patients ([3]; weekly (n = 42), Grade 1 or 2): 52%
- Diarrhea, No. of patients ([3]; weekly (n = 42), Grade 1 or 2): 22
- Dyspnea, % of patients ([3]; weekly (n = 42), Grade 1 or 2): 31%
- Fatigue, No. of patients ([3]; weekly (n = 42), Grade 1 or 2): 19
- Febrile neutropenia, % of patients ([3]; weekly (n = 42), Grade 1 or 2): 0%
- Febrile neutropenia, No. of patients ([3]; weekly (n = 42), Grade 1 or 2): 0
- Infection (20 individual adverse event terms), % of patients ([3]; weekly (n = 42), Grade 1 or 2): 12%
- Infection (20 individual adverse event terms), No. of patients ([3]; weekly (n = 42), Grade 1 or 2): 5
- Nausea, % of patients ([3]; weekly (n = 42), Grade 1 or 2): 57%
- Nausea, No. of patients ([3]; weekly (n = 42), Grade 1 or 2): 24
- Peripheral edema, % of patients ([3]; weekly (n = 42), Grade 1 or 2): 36%
- Peripheral edema, No. of patients ([3]; weekly (n = 42), Grade 1 or 2): 15
- Petechiae, % of patients ([3]; weekly (n = 42), Grade 1 or 2): 19%
- Petechiae, No. of patients ([3]; weekly (n = 42), Grade 1 or 2): 8
- Pleural effusion, % of patients ([3]; weekly (n = 42), Grade 1 or 2): 21%
- Pleural effusion, No. of patients ([3]; weekly (n = 42), Grade 1 or 2): 9
- Pyrexia, No. of patients ([3]; weekly (n = 42), Grade 1 or 2): 10
- Stomatitis, % of patients ([3]; weekly (n = 42), Grade 1 or 2): 10%
- Stomatitis, No. of patients ([3]; weekly (n = 42), Grade 1 or 2): 4
- Abdominal pain, % of patients ([3]; weekly (n = 42), Grade ≥3): 2%
- Abdominal pain, No. of patients ([3]; weekly (n = 42), Grade ≥3): 1
- Anorexia, % of patients ([3]; weekly (n = 42), Grade ≥3): 2%
- Anorexia, No. of patients ([3]; weekly (n = 42), Grade ≥3): 1
- Diarrhea, % of patients ([3]; weekly (n = 42), Grade ≥3): 2%
- Diarrhea, No. of patients ([3]; weekly (n = 42), Grade ≥3): 1
- Dyspnea, % of patients ([3]; weekly (n = 42), Grade ≥3): 0%
- Dyspnea, No. of patients ([3]; weekly (n = 42), Grade ≥3): 0
- Fatigue, % of patients ([3]; weekly (n = 42), Grade ≥3): 2%
- Fatigue, No. of patients ([3]; weekly (n = 42), Grade ≥3): 1
- Febrile neutropenia, No. of patients ([3]; weekly (n = 42), Grade ≥3): 28
- Infection (20 individual adverse event terms), No. of patients ([3]; weekly (n = 42), Grade ≥3): 22
- Nausea, % of patients ([3]; weekly (n = 42), Grade ≥3): 0%
- Nausea, No. of patients ([3]; weekly (n = 42), Grade ≥3): 0
- Peripheral edema, % of patients ([3]; weekly (n = 42), Grade ≥3): 2%
- Peripheral edema, No. of patients ([3]; weekly (n = 42), Grade ≥3): 1
- Petechiae, % of patients ([3]; weekly (n = 42), Grade ≥3): 0%
- Petechiae, No. of patients ([3]; weekly (n = 42), Grade ≥3): 0
- Pleural effusion, % of patients ([3]; weekly (n = 42), Grade ≥3): 2%
- Pleural effusion, No. of patients ([3]; weekly (n = 42), Grade ≥3): 1
- Pyrexia, % of patients ([3]; weekly (n = 42), Grade ≥3): 2%
- Pyrexia, No. of patients ([3]; weekly (n = 42), Grade ≥3): 1
- Stomatitis, % of patients ([3]; weekly (n = 42), Grade ≥3): 12%
- Stomatitis, No. of patients ([3]; weekly (n = 42), Grade ≥3): 5
- Patients with grade 3 stomatitis as DLT ([3]; weekly schedule): five
